Test results published in ChEMBL document CHEMBL4229410, “Facile construction of fused benzimidazole-isoquinolinones that induce cell-cycle arrest and apoptosis in colorectal cancer cells” (Bioorg Med Chem, 2018).
Active and inactive are the calls of the source. The rule behind the calls is not given here.

How the values were obtained:
SW-620 [1] = assay: Antiproliferative activity against human SW620 cells after 48 hrs by BrdU/DAPI staining based immunofluorescence assay; type: functional, cell-based
Procedure, shortened: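 Cells seeded at 20,000 per well after reaching 80% confluence; exposed 48 h to 0, 25, 50, 75 μM, then 10 μM BrdU for 2 h. Paraformaldehyde fixation, 2 M HCl 30 min, 10% goat serum block, anti-BrdU primary overnight at 4 °C, secondary 120 min at room temperature, DAPI 300 nM. Fluorescence microscopy; percent BrdU-positive nuclei, mean ± SD of three independent experiments.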

SW-620 [2] = assay: Inhibition of colony formation in human SW620 cells assessed as reduction in colony size at 25 to 75 uM treated for 48 hrs followed by compound washout and measured after 14 hrs by crystal violet staining based assay; type: functional, cell-based
HT-29 [3] = assay: Cell cycle arrest in human HT-29 cells assessed as accumulation at G2-phase at 50 uM after 48 hrs by propidium iodide staining based flow cytometry (reference value: 15.45%); type: functional
HT-29 [4] = assay: Cell cycle arrest in human HT-29 cells assessed as accumulation at G1-phase at 75 uM after 48 hrs by propidium iodide staining based flow cytometry (reference value: 41.86%); type: functional
HT-29 [5] = assay: Cell cycle arrest in human HT-29 cells assessed as increase in accumulation at G2/M-phase after 48 hrs by propidium iodide staining based flow cytometry; type: functional
SW-620 [6] = assay: Upregulation of p53 expression in human SW620 cells after 48 hrs by Western blot analysis; type: functional, cell-based
HT-29 [7] = assay: Induction of apoptosis in human HT-29 cells assessed as live cells at 50 uM after 48 hrs by Annexin-V-FITC/propidium iodide staining based flow cytometry (reference value: 93.2%); type: functional
HT-29 [8] = assay: Induction of apoptosis in human HT-29 cells assessed as live cells at 75 uM after 48 hrs by Annexin-V-FITC/propidium iodide staining based flow cytometry (reference value: 93.2%); type: functional
HT-29 [9] = assay: Induction of apoptosis in human HT-29 cells after 48 hrs by Annexin-V-FITC/propidium iodide staining based flow cytometry; type: functional, cell-based
[10] = target: Serine/threonine-protein kinase mTOR (Homo sapiens) (UniProt P42345); assay: Inhibition of mTOR in human HT-29 cells assessed as reduction in 4EBP1 phosphorylation up to 75 uM after 48 hrs by Western blot analysis; type: cell-based
[11] = target: RAC-alpha serine/threonine-protein kinase (Homo sapiens, UniProt P31749); assay: Inhibition of human AKT1 expressed in bacterial expression system assessed as residual activity at 5 uM by KINOMEscan assay relative to control
Aurora kinase B = Aurora kinase B (Homo sapiens, UniProt Q96GD4); assay: Inhibition of human AURKB (D25 to A303 residues) expressed in mammalian expression system assessed as residual activity at 5 uM by KINOMEscan assay relative to control
Chain of Aurora kinase B (Q96GD4 whole entry, the tested form may be a part): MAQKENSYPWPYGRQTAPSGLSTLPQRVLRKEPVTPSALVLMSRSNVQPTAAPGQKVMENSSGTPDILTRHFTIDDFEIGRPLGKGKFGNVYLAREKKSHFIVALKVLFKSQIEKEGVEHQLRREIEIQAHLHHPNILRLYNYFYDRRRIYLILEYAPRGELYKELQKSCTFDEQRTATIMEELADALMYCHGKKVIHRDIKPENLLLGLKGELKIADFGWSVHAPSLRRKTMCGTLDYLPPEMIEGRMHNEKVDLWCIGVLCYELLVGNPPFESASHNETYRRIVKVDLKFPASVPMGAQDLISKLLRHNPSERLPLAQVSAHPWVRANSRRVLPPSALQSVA

[12] = target: Serine/threonine-protein kinase B-raf (Homo sapiens, UniProt P15056); assay: Inhibition of human BRAF (S429 to E741 residues) expressed in mammalian expression system assessed as residual activity at 5 uM by KINOMEscan assay relative to control
Insulin receptor = Insulin receptor (Homo sapiens, UniProt P06213); assay: Inhibition of human INSR (P997 to E1318 residues) expressed in mammalian expression system assessed as residual activity at 5 uM by KINOMEscan assay relative to control
Chain of Insulin receptor (P06213 28-758 limits assumed): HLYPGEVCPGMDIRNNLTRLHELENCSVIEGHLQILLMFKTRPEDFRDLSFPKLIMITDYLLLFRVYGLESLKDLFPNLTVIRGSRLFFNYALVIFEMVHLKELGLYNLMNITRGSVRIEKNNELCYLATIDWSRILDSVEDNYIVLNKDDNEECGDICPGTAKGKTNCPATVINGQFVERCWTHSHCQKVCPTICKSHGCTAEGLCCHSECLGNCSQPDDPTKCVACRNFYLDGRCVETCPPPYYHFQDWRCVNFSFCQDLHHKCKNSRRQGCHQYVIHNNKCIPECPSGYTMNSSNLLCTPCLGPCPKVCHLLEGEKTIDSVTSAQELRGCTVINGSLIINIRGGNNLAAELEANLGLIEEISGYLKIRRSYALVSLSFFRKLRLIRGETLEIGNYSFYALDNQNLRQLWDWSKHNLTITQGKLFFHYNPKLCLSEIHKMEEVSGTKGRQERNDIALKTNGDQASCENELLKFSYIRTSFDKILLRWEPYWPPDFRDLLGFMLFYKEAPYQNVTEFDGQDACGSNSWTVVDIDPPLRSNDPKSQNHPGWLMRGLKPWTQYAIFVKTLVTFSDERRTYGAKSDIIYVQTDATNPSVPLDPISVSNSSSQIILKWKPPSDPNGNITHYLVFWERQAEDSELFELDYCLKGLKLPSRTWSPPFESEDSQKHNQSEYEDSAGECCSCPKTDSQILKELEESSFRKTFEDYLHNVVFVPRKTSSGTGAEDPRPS
Chain of Insulin receptor (P06213 763-1382 limits assumed): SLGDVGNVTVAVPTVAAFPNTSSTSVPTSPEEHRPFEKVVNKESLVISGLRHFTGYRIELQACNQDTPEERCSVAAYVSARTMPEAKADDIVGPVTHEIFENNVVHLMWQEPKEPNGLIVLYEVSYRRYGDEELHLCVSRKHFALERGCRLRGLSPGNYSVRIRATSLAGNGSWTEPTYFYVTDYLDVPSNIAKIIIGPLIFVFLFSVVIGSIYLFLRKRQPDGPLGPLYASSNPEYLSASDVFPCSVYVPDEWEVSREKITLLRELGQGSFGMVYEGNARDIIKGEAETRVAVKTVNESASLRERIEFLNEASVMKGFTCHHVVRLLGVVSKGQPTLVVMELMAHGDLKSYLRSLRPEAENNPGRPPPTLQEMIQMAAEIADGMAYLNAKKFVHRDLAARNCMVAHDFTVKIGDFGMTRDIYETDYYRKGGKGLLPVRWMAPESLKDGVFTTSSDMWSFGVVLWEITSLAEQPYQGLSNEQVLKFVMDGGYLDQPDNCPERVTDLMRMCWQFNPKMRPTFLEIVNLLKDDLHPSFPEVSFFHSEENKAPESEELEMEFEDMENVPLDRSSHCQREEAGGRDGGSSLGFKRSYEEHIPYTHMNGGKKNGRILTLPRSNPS

[13] = target: Mitogen-activated protein kinase kinase kinase 9 (Homo sapiens, UniProt P80192); assay: Inhibition of human MLK1 (V88 to W426 residues) expressed in bacterial expression system assessed as residual activity at 5 uM by KINOMEscan assay relative to control
[14] = target: Mitogen-activated protein kinase 14 (Homo sapiens, UniProt Q16539); assay: Inhibition of full length human p38alpha (M1 to S360 residues) expressed in bacterial expression system assessed as residual activity at 5 uM by KINOMEscan assay relative to control
[15] = target: Platelet-derived growth factor receptor beta (Homo sapiens, UniProt P09619); assay: Inhibition of human PDGFRB (V582 to Y1009 residues) expressed in bacterial expression system assessed as residual activity at 5 uM by KINOMEscan assay relative to control
[16] = target: Serine/threonine-protein kinase pim-2 (Homo sapiens, UniProt Q9P1W9); assay: Inhibition of human PIM2 (M1 to E291 residues) expressed in bacterial expression system assessed as residual activity at 5 uM by KINOMEscan assay relative to control
[17] = target: Protein kinase C epsilon type (Homo sapiens) (UniProt Q02156); assay: Inhibition of human PRKCE (A378 to P737 residues) expressed in mammalian expression system assessed as residual activity at 5 uM by KINOMEscan assay relative to control
Chain of Protein kinase C epsilon type (Homo sapiens) (Q02156 whole entry, the tested form may be a part): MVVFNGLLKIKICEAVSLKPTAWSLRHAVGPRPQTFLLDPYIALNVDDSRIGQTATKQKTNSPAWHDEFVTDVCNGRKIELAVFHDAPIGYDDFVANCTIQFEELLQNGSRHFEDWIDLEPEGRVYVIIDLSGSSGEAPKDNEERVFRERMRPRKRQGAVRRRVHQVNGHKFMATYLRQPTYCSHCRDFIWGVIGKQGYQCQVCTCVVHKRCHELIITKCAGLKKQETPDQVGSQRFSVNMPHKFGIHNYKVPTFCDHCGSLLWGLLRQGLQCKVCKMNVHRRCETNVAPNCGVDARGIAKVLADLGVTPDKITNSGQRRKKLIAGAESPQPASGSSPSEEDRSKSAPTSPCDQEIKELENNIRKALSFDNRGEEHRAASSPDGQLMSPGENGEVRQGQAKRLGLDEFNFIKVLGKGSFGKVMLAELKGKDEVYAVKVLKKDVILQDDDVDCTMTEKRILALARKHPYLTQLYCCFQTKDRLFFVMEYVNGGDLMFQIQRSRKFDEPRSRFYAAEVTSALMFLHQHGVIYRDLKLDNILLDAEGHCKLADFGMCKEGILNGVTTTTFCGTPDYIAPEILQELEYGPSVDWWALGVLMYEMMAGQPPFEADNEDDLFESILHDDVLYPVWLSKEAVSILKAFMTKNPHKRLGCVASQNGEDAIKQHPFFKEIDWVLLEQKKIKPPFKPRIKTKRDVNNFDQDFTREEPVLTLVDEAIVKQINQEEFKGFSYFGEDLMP

[18] = target: T1, RAF proto-oncogene serine/threonine-protein kinase (Homo sapiens, UniProt P04049); assay: Inhibition of human RAF1 (I330 to T640 residues) expressed in bacterial expression system assessed as residual activity at 5 uM by KINOMEscan assay relative to control
T1 sequence (P04049 whole entry, the tested form may be a part): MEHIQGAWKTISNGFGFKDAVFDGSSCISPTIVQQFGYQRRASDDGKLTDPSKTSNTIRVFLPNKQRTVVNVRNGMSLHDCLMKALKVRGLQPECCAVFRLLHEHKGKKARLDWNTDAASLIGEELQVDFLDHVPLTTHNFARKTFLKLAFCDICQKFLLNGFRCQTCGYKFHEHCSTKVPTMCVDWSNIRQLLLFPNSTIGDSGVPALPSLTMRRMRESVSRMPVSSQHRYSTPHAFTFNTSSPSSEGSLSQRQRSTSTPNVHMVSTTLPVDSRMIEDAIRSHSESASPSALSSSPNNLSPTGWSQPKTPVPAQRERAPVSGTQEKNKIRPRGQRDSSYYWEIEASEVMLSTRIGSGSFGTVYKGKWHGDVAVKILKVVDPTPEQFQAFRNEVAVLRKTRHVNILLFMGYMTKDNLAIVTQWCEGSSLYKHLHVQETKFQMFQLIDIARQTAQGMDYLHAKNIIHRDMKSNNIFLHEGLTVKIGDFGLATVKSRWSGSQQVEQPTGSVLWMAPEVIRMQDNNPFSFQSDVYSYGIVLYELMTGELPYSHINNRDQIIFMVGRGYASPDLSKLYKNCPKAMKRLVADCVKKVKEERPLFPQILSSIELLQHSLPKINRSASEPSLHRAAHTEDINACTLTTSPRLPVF

[19] = target: Proto-oncogene tyrosine-protein kinase receptor Ret (Homo sapiens, UniProt P07949); assay: Inhibition of human RET (E713 to D1014 residues) expressed in bacterial expression system assessed as residual activity at 5 uM by KINOMEscan assay relative to control
[20] = target: Tyrosine-protein kinase ABL1 (Homo sapiens, UniProt P00519); assay: Binding affinity to human phosphorylated ABL1 (S229 to K512 residues) expressed in mammalian expression system by KINOMEscan assay
[21] = target: ALK tyrosine kinase receptor (Homo sapiens, UniProt Q9UM73); assay: Binding affinity to human ALK (I1088 to E1409 residues) expressed in mammalian expression system by KINOMEscan assay
[22] = target: Bone morphogenetic protein receptor type-2 (Homo sapiens, UniProt Q13873); assay: Binding affinity to human BMPR2 (R179 to Q526 residues) expressed in mammalian expression system by KINOMEscan assay
Chain of Bone morphogenetic protein receptor type-2 (Q13873 whole entry, the tested form may be a part): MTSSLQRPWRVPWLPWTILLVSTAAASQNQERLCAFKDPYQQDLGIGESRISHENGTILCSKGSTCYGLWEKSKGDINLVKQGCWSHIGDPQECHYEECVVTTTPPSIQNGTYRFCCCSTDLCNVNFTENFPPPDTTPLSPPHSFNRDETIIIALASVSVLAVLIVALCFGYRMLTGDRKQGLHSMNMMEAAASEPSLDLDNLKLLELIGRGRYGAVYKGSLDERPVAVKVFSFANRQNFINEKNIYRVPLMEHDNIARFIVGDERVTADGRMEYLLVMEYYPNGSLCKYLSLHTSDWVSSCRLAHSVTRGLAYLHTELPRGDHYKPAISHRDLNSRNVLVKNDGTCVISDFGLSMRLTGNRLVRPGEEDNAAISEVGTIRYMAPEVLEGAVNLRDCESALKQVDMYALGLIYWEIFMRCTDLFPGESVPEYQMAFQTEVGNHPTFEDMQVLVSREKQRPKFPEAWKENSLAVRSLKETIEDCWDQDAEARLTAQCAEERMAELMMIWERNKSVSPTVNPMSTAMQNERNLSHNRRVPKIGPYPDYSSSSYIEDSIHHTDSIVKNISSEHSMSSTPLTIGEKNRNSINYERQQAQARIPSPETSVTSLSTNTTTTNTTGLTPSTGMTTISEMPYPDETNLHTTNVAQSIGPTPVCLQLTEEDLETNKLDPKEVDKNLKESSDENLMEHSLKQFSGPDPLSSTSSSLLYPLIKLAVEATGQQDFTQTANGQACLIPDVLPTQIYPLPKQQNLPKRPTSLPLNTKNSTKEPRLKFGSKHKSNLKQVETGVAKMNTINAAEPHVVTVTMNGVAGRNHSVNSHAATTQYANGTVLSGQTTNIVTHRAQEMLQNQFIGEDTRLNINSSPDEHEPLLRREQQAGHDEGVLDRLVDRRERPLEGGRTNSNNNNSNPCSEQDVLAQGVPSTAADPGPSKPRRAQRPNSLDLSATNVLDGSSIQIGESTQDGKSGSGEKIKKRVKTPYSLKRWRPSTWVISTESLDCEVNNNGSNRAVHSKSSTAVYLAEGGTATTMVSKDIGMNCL

[23] = target: Cyclin-dependent kinase 3 (Homo sapiens, UniProt Q00526); assay: Binding affinity to full length human CDK3 (M1 to H305 residues) expressed in bacterial expression system by KINOMEscan assay
Chain of Cyclin-dependent kinase 3 (Q00526 whole entry, the tested form may be a part): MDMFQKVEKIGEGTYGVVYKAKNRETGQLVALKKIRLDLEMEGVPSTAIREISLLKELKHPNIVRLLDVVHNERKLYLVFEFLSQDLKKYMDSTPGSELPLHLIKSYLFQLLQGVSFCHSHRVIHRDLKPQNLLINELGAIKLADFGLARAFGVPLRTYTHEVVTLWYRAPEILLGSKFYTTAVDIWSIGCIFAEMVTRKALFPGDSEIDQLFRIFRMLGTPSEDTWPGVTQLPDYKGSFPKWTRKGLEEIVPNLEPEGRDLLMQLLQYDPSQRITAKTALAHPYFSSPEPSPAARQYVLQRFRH

[24] = target: Cyclin-dependent kinase 16 (Homo sapiens, UniProt Q00536); assay: Binding affinity to human PCTK1 (G160 to A474 residues) expressed in mammalian expression system by KINOMEscan assay
Chain of Cyclin-dependent kinase 16 (Q00536 whole entry, the tested form may be a part): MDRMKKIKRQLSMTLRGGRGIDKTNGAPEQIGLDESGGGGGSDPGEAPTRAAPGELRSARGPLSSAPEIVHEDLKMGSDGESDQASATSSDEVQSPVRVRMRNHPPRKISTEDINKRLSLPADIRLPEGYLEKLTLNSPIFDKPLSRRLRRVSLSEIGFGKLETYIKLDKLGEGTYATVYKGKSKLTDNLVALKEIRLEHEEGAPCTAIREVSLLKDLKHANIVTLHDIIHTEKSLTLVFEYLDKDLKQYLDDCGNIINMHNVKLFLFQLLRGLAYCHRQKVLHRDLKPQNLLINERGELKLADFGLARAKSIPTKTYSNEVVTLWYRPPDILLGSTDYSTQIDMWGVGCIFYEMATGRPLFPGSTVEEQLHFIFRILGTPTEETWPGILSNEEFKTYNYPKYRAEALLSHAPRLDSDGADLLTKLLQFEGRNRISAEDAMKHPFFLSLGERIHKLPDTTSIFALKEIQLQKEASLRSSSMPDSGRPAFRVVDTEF

[25] = target: Protein kinase C epsilon type (Homo sapiens, UniProt Q02156); assay: Binding affinity to human PRKCE (A378 to P737 residues) expressed in mammalian expression system by KINOMEscan assay
Chain of Protein kinase C epsilon type (Q02156 whole entry, the tested form may be a part): as the sequence (Q02156 whole entry, the tested form may be a part) above

[26] = target: T1, RAF proto-oncogene serine/threonine-protein kinase; assay: Binding affinity to human RAF1 (I330 to T640 residues) expressed in bacterial expression system by KINOMEscan assay
[27] = target: Serine/threonine-protein kinase ULK2 (Homo sapiens, UniProt Q8IYT8); assay: Binding affinity to human ULK2 (M1 to S301 residues) expressed in mammalian expression system by KINOMEscan assay
[28] = target: Tyrosine-protein kinase ZAP-70 (Homo sapiens, UniProt P43403); assay: Binding affinity to human ZAP70 (D20 to G299 residues) expressed in mammalian expression system by KINOMEscan assay

CC(C)CN(C(=O)c1cccnc1)c1c2ccccc2c(=O)n2c1[nH]c1ccccc12
Activity (SW-620 [1]): Dose-dependent effect
inhibition (SW-620 [2]): Active
Activity (HT-29 [3]): 18.12%
Activity (HT-29 [4]): 43.36%
Activity (HT-29 [5]): Dose-dependent effect
Activity (SW-620 [6]): Dose-dependent effect
Activity (HT-29 [7]): 80.3%
Activity (HT-29 [8]): 49.8%
Activity (HT-29 [9]): Dose-dependent effect
inhibition [10]: Active
Activity [11]: 98%
Activity (Aurora kinase B): 92%
Activity [12]: 82%
Activity (Insulin receptor): 100%
Activity [13]: 84%
Activity [14]: 100%
Activity [15]: 100%
Activity [16]: 100%
Activity [17]: 100%
Activity [18]: 89%
Activity [19]: 100%
Kd [20]: ≥ 5 µM
Kd [21]: ≥ 5 µM
Kd [22]: ≥ 5 µM
Kd [23]: ≥ 5 µM
Kd [24]: ≥ 5 µM
Kd [25]: ≥ 5 µM
Kd [26]: ≥ 5 µM
Kd [27]: ≥ 5 µM
Kd [28]: ≥ 5 µM
